# In ChEMBL document CHEMBL3808334, “Synthesis and in vitro evaluation of novel triazine analogues as anticancer agents and their interaction studies with bovine serum albumin” (Eur J Med Chem, 2016):
# Columns and labels:
# Format in all cases: functional
# SK-MEL-28 [1] = experiment: Growth inhibition of human SK-MEL-28 cells assessed as cell growth at 10^-8 M incubated for 48 hrs by sulforhodamine B assay; conditions: SK-MEL-28, 48 h, read-out: Activity
# [2] = Growth inhibition of human OVCAR4 cells incubated for 48 hrs by sulforhodamine B assay; conditions: OVCAR-4, 48 h
# Summary of the method: (§1)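 Cells were plated at 5,000–40,000 per well according to doubling time and preincubated 24 h at 37 °C in 5% CO2; time-zero plates were then TCA-fixed. Five concentrations (10-fold or ½-log dilutions, DMSO stock) were incubated 48 h. Cells were TCA-fixed, stained with 0.4% SRB and read at 515 nm. GI50 was taken where [(Ti−Tz)/(C−Tz)]×100 = 50.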
# M14 [3] = experiment: Growth inhibition of human M14 cells incubated for 48 hrs by sulforhodamine B assay; conditions: M14, 48 h; summary of the method: as §1
# A498 = experiment: Growth inhibition of human A498 cells assessed as cell growth at 10 uM incubated for 48 hrs by sulforhodamine B assay; conditions: A498, 48 h, read-out: Activity
# Summary of the method: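 One-dose screen at 10 µM final. Cells are plated at 5,000–40,000 per well according to doubling time and preincubated 24 h at 37 °C, 5% CO₂. Compound (DMSO stock diluted in medium with 50 µg/ml gentamicin) is then added for 48 h. Growth percent is read by sulforhodamine B staining, absorbance at 515 nm.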
# M14 [4] = experiment: Growth inhibition of human M14 cells assessed as cell growth at 10 uM incubated for 48 hrs by sulforhodamine B assay; conditions: M14, 48 h, read-out: Activity
# [5] = Growth inhibition of human SNB75 cells assessed as cell growth at 10^-6 M incubated for 48 hrs by sulforhodamine B assay; conditions: SNB-75, 48 h, read-out: Activity
# EKVX = experiment: Growth inhibition of human EKVX cells incubated for 48 hrs by sulforhodamine B assay
# Summary of the method: (§2)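 Cells seeded at 5,000–40,000/well according to doubling time and preincubated 24 h at 37 °C, 5% CO2. Time-zero plates were TCA-fixed. DMSO concentrate was diluted in medium with 50 µg/ml gentamicin to give five concentrations (10-fold or ½ log steps), then exposed 48 h. Cells were TCA-fixed, stained with 0.4% SRB and read at 515 nm. Percent growth was taken against time-zero and control; GI50, TGI and LC50 derived.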
# [6] = Growth inhibition of human SF295 cells assessed as cell growth at 10^-4 M incubated for 48 hrs by sulforhodamine B assay; conditions: SF-295, 48 h, read-out: Activity
# SK-MEL-28 [7] = experiment: Growth inhibition of human SK-MEL-28 cells assessed as cell growth at 10^-7 M incubated for 48 hrs by sulforhodamine B assay; conditions: SK-MEL-28, 48 h, read-out: Activity
# [8] = Growth inhibition of human Hs 578T cells assessed as cell growth at 10^-4 M incubated for 48 hrs by sulforhodamine B assay; conditions: read-out: Activity
# NCI-H322M [9] = experiment: Growth inhibition of human NCI-H322M cells assessed as cell growth at 10 uM incubated for 48 hrs by sulforhodamine B assay; conditions: read-out: Activity
# [10] = Growth inhibition of human TK10 cells assessed as cell growth at 10 uM incubated for 48 hrs by sulforhodamine B assay; conditions: TK-10, 48 h, read-out: Activity
# [11] = Growth inhibition of human HOP92 cells incubated for 48 hrs by sulforhodamine B assay; conditions: HOP-92, 48 h; summary of the method: as §2
# [12] = Growth inhibition of human RXF393 cells incubated for 48 hrs by sulforhodamine B assay; conditions: RXF 393, 48 h; summary of the method: as §1
# MDA-MB-231 = experiment: Growth inhibition of human MDA-MB-231 cells assessed as cell growth at 10^-8 M incubated for 48 hrs by sulforhodamine B assay; conditions: MDA-MB-231, 48 h, read-out: Activity
# SN12C = experiment: Growth inhibition of human SN12C cells assessed as cell growth at 10^-8 M incubated for 48 hrs by sulforhodamine B assay; conditions: read-out: Activity
# ACHN = experiment: Growth inhibition of human ACHN cells incubated for 48 hrs by sulforhodamine B assay
# Summary of the method: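 Five-dose assay: five concentrations from 10-fold or ½-log serial dilutions. Cells are plated at 5,000–40,000 per well according to doubling time, grown 24 h, then exposed 48 h at 37 °C, 5% CO₂. Fixed with cold 50% TCA (final addition) for 60 min at 4 °C and stained with 0.4% SRB in 1% acetic acid. Bound dye is solubilized in 10 mM Tris base and read at 515 nm. GI₅₀ is where [(Ti−Tz)/(C−Tz)]×100 = 50, with a time-zero plate as Tz.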
# [13] = Growth inhibition of human RPMI8226 cells assessed as cell growth at 10 uM incubated for 48 hrs by sulforhodamine B assay; conditions: RPMI-8226, 48 h, read-out: Activity
# NCI/ADR-RES = experiment: Growth inhibition of human NCI/ADR-RES cells assessed as cell growth at 10^-4 M incubated for 48 hrs by sulforhodamine B assay; conditions: read-out: Activity
# [14] = Growth inhibition of human HOP62 cells assessed as cell growth at 10^-5 M incubated for 48 hrs by sulforhodamine B assay; conditions: HOP-62, 48 h, read-out: Activity
# NCI-H322M [15] = experiment: Growth inhibition of human NCI-H322M cells incubated for 48 hrs by sulforhodamine B assay; summary of the method: as §1
# [16] = Growth inhibition of human SF295 cells assessed as cell growth at 10^-8 M incubated for 48 hrs by sulforhodamine B assay; conditions: SF-295, 48 h, read-out: Activity
# MCF7 = experiment: Growth inhibition of human MCF7 cells assessed as cell growth at 10^-8 M incubated for 48 hrs by sulforhodamine B assay; conditions: MCF7, 48 h, read-out: Activity
# NCI-H23 = experiment: Growth inhibition of human NCI-H23 cells assessed as cell growth at 10^-7 M incubated for 48 hrs by sulforhodamine B assay; conditions: NCI-H23, 48 h, read-out: Activity
# [17] = read-out: LC50 (the source's name)
# [18] = read-out: pLC50 (the source's name) (converted)
smiles,measurement,setting,value
Fc1ccc(-c2nc(Nc3ccc(-c4nc5ccccc5[nH]4)cc3)nc(N3CCOCC3)n2)cc1,growth at 0.01 µM,SK-MEL-28 [1],101%
same,GI50,[2]; read-out: GI50,3.13 µM
same,CC50,[2]; [17],> 100 µM
same,TGI,[2]; read-out: TGI,13 µM
same,GI50,[2]; read-out: pGI50 (converted),3.16 µM
same,CC50,[2]; [18],> 100 µM
same,TGI,[2]; read-out: pTGI (converted),13.2 µM
same,GI50,M14 [3]; read-out: GI50,1.94 µM
same,CC50,M14 [3]; [17],8.37 µM
same,TGI,M14 [3]; read-out: TGI,4.03 µM
same,GI50,M14 [3]; read-out: pGI50 (converted),1.95 µM
same,CC50,M14 [3]; [18],8.32 µM
same,TGI,M14 [3]; read-out: pTGI (converted),4.07 µM
same,growth at 10 µM,A498,-32.1%
same,growth at 10 µM,M14 [4],-7.64%
same,growth at 1 µM,[5],67%
same,GI50,EKVX; read-out: GI50,2.6 µM
same,LC50,EKVX; read-out: LC50,> 100 µM
same,TGI,EKVX; read-out: TGI,> 100 µM
same,GI50,EKVX; read-out: pGI50 (converted),2.63 µM
same,LC50,EKVX; read-out: pLC50 (converted),> 100 µM
same,TGI,EKVX; read-out: pTGI (converted),> 100 µM
same,growth at 100 µM,[6],-35%
same,growth at 0.1 µM,SK-MEL-28 [7],91%
same,growth at 100 µM,[8],-3%
same,growth at 10 µM,NCI-H322M [9],27%
same,growth at 10 µM,[10],43.9%
same,GI50,[11]; read-out: GI50,1.8 µM
same,LC50 (concentration killing 50% of starting cells),[11]; read-out: LC50,7.76 µM
same,TGI,[11]; read-out: TGI,3.74 µM
same,GI50,[11]; read-out: pGI50 (converted),1.82 µM
same,LC50 (concentration killing 50% of starting cells),[11]; read-out: pLC50 (converted),7.76 µM
same,TGI,[11]; read-out: pTGI (converted),3.72 µM
same,GI50,[12]; read-out: GI50,0.459 µM
same,CC50,[12]; [17],> 100 µM
same,TGI,[12]; read-out: TGI,2.51 µM
same,GI50,[12]; read-out: pGI50 (converted),0.457 µM
same,CC50,[12]; [18],> 100 µM
same,TGI,[12]; read-out: pTGI (converted),2.51 µM
same,growth at 0.01 µM,MDA-MB-231,92%
same,growth at 0.01 µM,SN12C,95%
same,GI50,ACHN; read-out: GI50,2.55 µM
same,CC50,ACHN; [17],> 100 µM
same,TGI,ACHN; read-out: TGI,> 100 µM
same,GI50,ACHN; read-out: pGI50 (converted),2.57 µM
same,CC50,ACHN; [18],> 100 µM
same,TGI,ACHN; read-out: pTGI (converted),> 100 µM
same,growth at 10 µM,[13],-13.8%
same,growth at 100 µM,NCI/ADR-RES,-13%
same,growth at 10 µM,[14],-34%
same,GI50,NCI-H322M [15]; read-out: GI50,3.62 µM
same,CC50,NCI-H322M [15]; [17],> 100 µM
same,TGI,NCI-H322M [15]; read-out: TGI,> 100 µM
same,GI50,NCI-H322M [15]; read-out: pGI50 (converted),3.63 µM
same,CC50,NCI-H322M [15]; [18],> 100 µM
same,TGI,NCI-H322M [15]; read-out: pTGI (converted),> 100 µM
same,growth at 0.01 µM,[16],93%
same,growth at 0.01 µM,MCF7,94%
same,growth at 0.1 µM,NCI-H23,91%
c1ccc2[nH]c(-c3ccc(Nc4nc(N5CCCCC5)nc(N5CCOCC5)n4)cc3)nc2c1,growth at 0.01 µM,SK-MEL-28 [1],100%
same,GI50,[2]; read-out: GI50,3.98 µM
same,CC50,[2]; [17],> 100 µM
same,TGI,[2]; read-out: TGI,25.4 µM
same,GI50,[2]; read-out: pGI50 (converted),3.98 µM
same,CC50,[2]; [18],> 100 µM
same,TGI,[2]; read-out: pTGI (converted),25.1 µM
same,GI50,M14 [3]; read-out: GI50,2.05 µM
same,CC50,M14 [3]; [17],15.6 µM
same,TGI,M14 [3]; read-out: TGI,4.72 µM
same,GI50,M14 [3]; read-out: pGI50 (converted),2.04 µM
same,CC50,M14 [3]; [18],15.5 µM
same,TGI,M14 [3]; read-out: pTGI (converted),4.68 µM
same,growth at 10 µM,A498,-28.6%
same,growth at 10 µM,M14 [4],-24.5%
same,growth at 1 µM,[5],69%
same,GI50,EKVX; read-out: GI50,2.68 µM
same,LC50,EKVX; read-out: LC50,> 100 µM
same,TGI,EKVX; read-out: TGI,> 100 µM
same,GI50,EKVX; read-out: pGI50 (converted),2.69 µM
same,LC50,EKVX; read-out: pLC50 (converted),> 100 µM
same,TGI,EKVX; read-out: pTGI (converted),> 100 µM
same,growth at 100 µM,[6],-56%
same,growth at 0.1 µM,SK-MEL-28 [7],100%
same,growth at 100 µM,[8],-12%
same,growth at 10 µM,NCI-H322M [9],35%
same,growth at 10 µM,[10],58.8%
same,GI50,[11]; read-out: GI50,1.99 µM
same,LC50 (concentration killing 50% of starting cells),[11]; read-out: LC50,9.34 µM
same,TGI,[11]; read-out: TGI,4.32 µM
same,GI50,[11]; read-out: pGI50 (converted),2 µM
same,LC50 (concentration killing 50% of starting cells),[11]; read-out: pLC50 (converted),9.33 µM
same,TGI,[11]; read-out: pTGI (converted),4.37 µM
same,GI50,[12]; read-out: GI50,0.808 µM
same,CC50,[12]; [17],> 100 µM
same,TGI,[12]; read-out: TGI,3.28 µM
same,GI50,[12]; read-out: pGI50 (converted),0.813 µM
same,CC50,[12]; [18],> 100 µM
same,TGI,[12]; read-out: pTGI (converted),3.31 µM
same,growth at 0.01 µM,MDA-MB-231,99%
same,growth at 0.01 µM,SN12C,95%
same,GI50,ACHN; read-out: GI50,3.14 µM
same,CC50,ACHN; [17],> 100 µM
same,TGI,ACHN; read-out: TGI,> 100 µM
same,GI50,ACHN; read-out: pGI50 (converted),3.16 µM
same,CC50,ACHN; [18],> 100 µM
same,TGI,ACHN; read-out: pTGI (converted),> 100 µM
same,growth at 10 µM,[13],2.47%
same,growth at 100 µM,NCI/ADR-RES,-10%
same,growth at 10 µM,[14],-52%
same,GI50,NCI-H322M [15]; read-out: GI50,4.72 µM
same,CC50,NCI-H322M [15]; [17],> 100 µM
same,TGI,NCI-H322M [15]; read-out: TGI,> 100 µM
same,GI50,NCI-H322M [15]; read-out: pGI50 (converted),4.68 µM
same,CC50,NCI-H322M [15]; [18],> 100 µM
same,TGI,NCI-H322M [15]; read-out: pTGI (converted),> 100 µM
same,growth at 0.01 µM,[16],94%
same,growth at 0.01 µM,MCF7,95%
same,growth at 0.1 µM,NCI-H23,93%
